Drawing on ChEMBL document CHEMBL1127520, “N-omega-fluoroalkyl analogs of (1R)-2 beta-carbomethoxy-3 beta-(4-iodophenyl)-tropane (beta-CIT): radiotracers for positron emission tomography and single photon emission computed tomography imaging of dopamine transporters” (J Med Chem, 1994), this text covers Count/h and Ki for 9 compounds.

In general, Ki refers to the dissociation constant of the complex between target and ligand, obtained from inhibition or displacement. Lower therefore signals higher affinity.

Assay [1] deals with Rattus norvegicus. Nature of the assay: The compound was evaluated for its behavioral activity i.e., locomotor arousal in rat for a dose of 1 mg/kg in time interval of 1 hour. Format: functional. In a few lines: (§1)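 Adult male Sprague-Dawley rats (150-200 g), 3-7 per group, given agent ip in saline containing DMSO; vehicle controls received saline/DMSO. Locomotion counted in an electronic activity monitor, reported as mean ± SEM counts/hour for 0-1, 1-2 and 2-3 h. Comparison by ANOVA, then post-hoc t tests against vehicle.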

Assay [2] addresses Sodium-dependent dopamine transporter (Rattus norvegicus, UniProt P23977). Briefly: Binding affinity for dopamine transporters in rat brain tissue. Format: tissue-based. In a few lines:
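Crude membrane fraction from rat corpus striatum homogenate. Nonspecific binding defined with 30 μM methylphenidate. Each agent tested at six concentrations in duplicate. Concentration-inhibition curves computer-fit for IC50 ± SEM, converted to Ki = IC50/(1 + [L/Kd]).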

In assay [3] the test system is Rattus norvegicus. Briefly: The compound was evaluated for its behavioral activity i.e., locomotor arousal in rat for a dose of 1 mg/kg in time interval of 2 hours. Format: functional. In a few lines: as §1
The subject of assay [4] is Rattus norvegicus. Briefly: The compound was evaluated for its behavioral activity i.e., locomotor arousal in rat for a dose of 1 mg/kg in time interval of 3 hours. Format: functional. Put shortly:
as §1

Assay [5] relates to Rattus norvegicus. Briefly: The compound was evaluated for its behavioral activity i.e., locomotor arousal in rat for a dose of 3 mg/kg in time interval of 2 hours. In kind it is functional. Put shortly: as §1
The test system of assay [6] is Rattus norvegicus. Briefly: The compound was evaluated for its behavioral activity i.e., locomotor arousal in rat for a dose of 0.3 mg/kg in time interval of 3 hours. Format: functional. Put shortly: as §1
For assay [7], the system named is Rattus norvegicus. Nature of the assay: The compound was evaluated for its behavioral activity i.e., locomotor arousal in rat for a dose of 3 mg/kg in time interval of 1 hour. In kind it is functional. Put shortly: as §1
The subject of assay [8] is Rattus norvegicus. Nature of the assay: The compound was evaluated for its behavioral activity i.e., locomotor arousal in rat for a dose of 0.3 mg/kg in time interval of 1 hour. In kind it is functional. Put shortly: as §1
Assay [9] has as its system Rattus norvegicus. Briefly: The compound was evaluated for its behavioral activity i.e., locomotor arousal in rat for a dose of 0.3 mg/kg in time interval of 2 hours. Format: functional. Put shortly: as §1
Assay [10] concerns Rattus norvegicus. Briefly: The compound was evaluated for its behavioral activity i.e., locomotor arousal in rat for a dose of 3 mg/kg in time interval of 3 hours. In kind it is functional. Put shortly:
as §1

Assay [11] relates to Rattus norvegicus. Briefly: The compound was evaluated for its behavioral activity i.e., locomotor arousal in rat for a dose of 1 mg/kg in time interval of 3 hours, expressed as mean =/- SEM activity. Format: functional. In a few lines:
as §1

Chain of Sodium-dependent dopamine transporter (P23977 whole entry): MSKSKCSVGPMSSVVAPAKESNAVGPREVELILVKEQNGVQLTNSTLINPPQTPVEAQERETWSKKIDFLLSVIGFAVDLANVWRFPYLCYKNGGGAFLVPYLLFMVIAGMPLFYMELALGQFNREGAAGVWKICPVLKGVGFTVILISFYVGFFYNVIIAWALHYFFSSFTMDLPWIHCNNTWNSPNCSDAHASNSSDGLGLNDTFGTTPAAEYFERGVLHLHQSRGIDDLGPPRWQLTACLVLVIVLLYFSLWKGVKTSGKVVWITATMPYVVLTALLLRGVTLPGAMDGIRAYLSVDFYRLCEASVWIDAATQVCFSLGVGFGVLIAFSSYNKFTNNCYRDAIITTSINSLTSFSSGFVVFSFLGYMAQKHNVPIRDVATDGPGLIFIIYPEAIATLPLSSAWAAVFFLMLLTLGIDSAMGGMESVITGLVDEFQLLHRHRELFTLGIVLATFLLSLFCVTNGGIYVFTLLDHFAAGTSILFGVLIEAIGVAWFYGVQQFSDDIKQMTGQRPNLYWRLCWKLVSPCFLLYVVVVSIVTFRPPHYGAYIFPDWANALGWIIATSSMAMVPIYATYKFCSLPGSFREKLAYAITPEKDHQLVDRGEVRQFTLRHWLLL

Take `COC(=O)[C@H]1C(c2ccc(I)cc2)C[C@H]2CCC1N2C` (stereo partly drawn): the Count/h is below 6820 in assay [1], below 9990 in [3] and below 9710 in [4]. The compound also registered a Ki in [2] of 1.4 nM.
In [2], `CC(C)OC(=O)[C@@H]1C2CC[C@H](C[C@@H]1c1ccc(I)cc1)N2CCF` displayed a Ki of 4.4 nM.
The same measure, in the same setting: as for `CC(C)OC(=O)[C@@H]1C2CC[C@H](C[C@@H]1c1ccc(I)cc1)N2CCCF`, the figure is 1.2 nM.
For the compound `COC(=O)[C@H]1C(c2ccc(I)cc2)C[C@H]2CCC1N2CCCF` (stereo partly drawn), the Count/h in [5] is listed as below 2109; in [6] it was 210; in assay [7], below 3791; in [8] it was 759; in [1] it was below 1943; in assay [9], 403. The Count/h in [3] is below 1071; in assay [4] it was below 325; in assay [10], below 1410. The compound also had a Ki in assay [2] of 3.5 nM.
Consider `COC(=O)[C@H]1C(c2ccc(I)cc2)C[C@H]2CCC1N2CCF` (stereo partly drawn), for which the Count/h in assay [5] is below 7796; in [6], below 3459; in [7], below 6898; in assay [8] it was below 2030; in assay [11], below 4400; in assay [1] it was below 4180. The Count/h is given as below 2945 in [9], below 4200 in [3] and below 7562 in assay [10]. For the same compound, the inhibition constant (Ki) in [2] was determined as 4 nM.
For `COC(=O)[C@@H]1C2CC[C@@H](C[C@@H]1OC(=O)c1ccccc1)N2C` (single isomer, unassigned) [COCAINE], the Count/h in assay [5] is listed as below 712; in [7], below 15710; in [1], below 14940; in [3], below 1960.
The compound “(2S,5R)-8-(2-Fluoro-ethyl)-3-(4-trimethylstannanyl-phenyl)-8-aza-bicyclo[3.2.1]octane-2-carboxylic acid methyl ester” yielded a Ki in assay [2] above 10000 nM.
Still for that read-out and setting: to “(2S,5R)-8-(3-Fluoro-propyl)-3-(4-trimethylstannanyl-phenyl)-8-aza-bicyclo[3.2.1]octane-2-carboxylic acid isopropyl ester” belongs above 10000 nM; to “(2S,5R)-8-(3-Fluoro-propyl)-3-(4-trimethylstannanyl-phenyl)-8-aza-bicyclo[3.2.1]octane-2-carboxylic acid methyl ester”, above 10000 nM.
